In the library only some 2.6% were active in any assay of this set; here they are far more common.
Wnt bcat act = Wnt/beta-catenin pathway activation; hit rate 1.2% among 300,000; Wnt/beta-catenin reporter cell assay, activator, plate reader; activation, % at 9.35 µM; in the data active means activation above about 30%, passing the limit was not always enough; inconclusive means no clear call, values can overlap the other calls;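 further: 0% = neutral control wells and 100% = positive control wells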
MITF act = increases MITF-driven TRPM1 promoter luciferase signal. activation, % at 12.5 µM. hit rate 0.75% among 300,000. SK-MEL-5 TRPM1-promoter luciferase, 24 h; % of positive control, neutral wells = 0. AID 588334;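 active means mean activation of at least 80% with every replicate also reaching 80%; inconclusive means mean reaches 80% but some replicate falls short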;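 further: 0% = neutral control wells and 100% = parthenolide positive control wells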
esBAF inh = SWI/SNF esBAF complex inhibition | mouse ES cells, Bmi1-luciferase knock-in reporter, 24 h; 100% = twice the neutral-well signal | hit rate 2% among 350,000 | AID 602393 | reporter increase, % at 12.5 µM; in the data active means activation above about 40%; inconclusive means no clear call, values can overlap the other calls;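 further: 0% = median of the plate's neutral control wells and 100% = double that signal; a rise in the Bmi1 reporter signal indicates esBAF inhibition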
XiGFP reactiv = reactivates the inactive X chromosome in mouse fibroblasts. XiGFP mouse fibroblasts, % GFP-positive cells imaging, 3 d; cells co-treated with 5-aza-dC sensitizer; scaled so ellipticine positive control = 100%. AID 743238. activation, % at 7.58 µM. hit rate 0.055% among 360,000;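 active means mean normalized replicate activation at least 10% and every replicate at or above 10%; inconclusive means only one of the two criteria met; inactive means mean below 10% and not all replicates reach 10%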;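 further: 0% = median of on-plate neutral control wells and 100% = ellipticine 6 µM median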
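System: 68-5-11 XiGFP fibroblast line; Timing: 3 days compound exposure; Compound dosing: one concentration, pinned; Benchmarks: positive control ellipticine, 6 µM final; Buffer or medium: DMEM containing 5-aza-dC.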
Vif imaging = HIV Vif inhibition; inhibition, % at 7.49 µM; hit rate 0.35% among 340,000; HEK293T cells, Vif self-association by quenched fluorescence, imaging, 24 h; AID 602346; in the data active means inhibition above about 50%, passing the limit was not always enough; inconclusive means no clear call, values can overlap the other calls; inactive means below about 31%
The depositor's hits bear a star; u = inconclusive; x = not tested or not shown.

SMILES	Wnt bcat act	MITF act	esBAF inh	XiGFP reactiv	Vif imaging
O=C(Nc1ccc2ncccc2c1)c1cccc(Br)c1	33*	41	u	0	-7
COc1ccc2c3c(n(C)c2c1)[C@@H](CO)NCC31CCN(S(=O)(=O)c2ccccc2)CC1	x	x	x	0	x
CC1Cc2ccccc2N1C(=O)CSc1ncc(-c2ccc(F)cc2)n1C (centres undefined)	59*	42	12	0	0
CCCNC(=O)c1cc(Cl)c(NC(=O)C2=CSCCO2)cc1OC	20	80	92*	0	-6
O=C1CCN(Cc2ccccc2)CCN1[C@H](CO)Cc1ccccc1	14	5	-1	0	-2
Cc1occc1C(=O)N/N=C/c1ccc(OCc2ccccc2)cc1	38*	x	54*	0	3
Cc1ccc(SCC(=O)c2ccc[nH]2)cc1	8	70	61*	0	6
CC(C)NC(=O)N(C)C[C@@H]1Oc2ccc(NC(=O)C3CCCCC3)cc2CC(=O)N([C@H](C)CO)C[C@H]1C	x	x	1	0	x
O=C(NNC(=O)c1ccc2ccccc2c1O)NC1CCCCC1	2	-5	0	0	2
COc1ccc(OC)c(NC(=O)Nc2ccc(Cl)cc2)c1	x	34	9	x	-1
CCCCc1ccc(NC(=S)Nc2cccnc2)cc1	1	1	x	1	0
C=CCn1c(-c2cc(-c3ccccc3)sc2N)n[nH]c1=S	41*	x	x	0	-6
O=C1/C(=C\c2ccsc2)N2CCC1CC2	33*	3	0	0	17
O=C(Nc1nc2ccccc2s1)c1cc2c(s1)-c1ccccc1OC2	14	55	u	0	10
Cc1c(/C=N\NC(=O)C2COc3ccccc3O2)c2ccccc2n1C (centres undefined)	x	-47	x	1	40
C[C@H](CO)N1C[C@H](C)[C@@H](CN(C)S(=O)(=O)c2ccc(F)cc2)Oc2ccc(NC(=O)Nc3cccc4ccccc34)cc2C1=O	x	x	-1	0	x
O=S(=O)(c1ccccc1F)N1CCCCN2[C@H](CO)[C@@H](c3ccc(-c4cncnc4)cc3)[C@H]2C1	x	x	0	0	x
O=C1OC(c2ccccc2)=N/C1=C\N1CCCCC1	-1	86*	85*	x	-5
CCc1ccc(C(O)c2ncc(-c3cccc(F)c3)[nH]2)cc1 (centres undefined)	-2	x	87*	0	-12
O=C(OCC(=O)N1CCCc2ccccc21)c1ccccc1[N+](=O)[O-]	-2	84*	111*	0	-12
Cc1cc(-c2nnc(-c3cc4ccccc4oc3=O)o2)c(C)n1-c1ccccc1	x	x	54*	x	1
Cc1ccc2nc(-c3ccc(NC(=S)NCCC(C)C)cc3)sc2c1	49*	30	33	x	x
C/C(=N\Nc1cccc2cccnc12)c1ccc(N)cc1	2	16	64*	0	1
Cc1cnc(NC(=O)COc2ccccc2)s1	58*	x	22	x	-6
O=C(O)c1ccc(-c2nc3ccccc3[nH]2)cc1	-1	-16	x	0	-4
SMILES	Wnt bcat act	MITF act	esBAF inh	XiGFP reactiv	Vif imaging
COc1ccc2cc(C(=O)N3CCN(C)CC3)[nH]c2c1	17	44	23	0	1
COc1ccc(/C=C/C(=O)c2ccccc2)cc1Cn1nnc2ccccc21	43*	-6	x	0	-6
Cn1c(=N)n(CC(=O)c2cccs2)c2ccccc21	29	12	44*	x	7
Cc1ccc(CNc2ccc3c(c2)ncn3C(C)C)cc1	0	89*	68*	0	-1
COc1ccc2c3c(n(C)c2c1)[C@@H](CO)N(C(=O)c1cnccn1)CC31CCN(C(=O)c2cnccn2)CC1	x	x	x	0	x
COc1cccc(CN2[C@@H](CO)[C@H](c3ccccc3)C23CN(Cc2ccccc2OC)C3)c1	x	x	x	0	x
CCNC(=O)C[C@@H]1CC[C@@H]2[C@@H](COc3ccc(NC(=O)NC(C)C)cc3C(=O)N2C)O1	x	x	4	0	x
CCOc1ccc(NC(=O)c2ccncc2)cc1	x	8	x	x	-7
COc1ccccc1-c1ccc2c(c1)O[C@H](CN(C)C)[C@@H](C)CN([C@@H](C)CO)S2(=O)=O	x	x	3	-1	x
O=Cc1cccc(OC(=O)/C=C/c2ccco2)c1	9	x	48*	0	-5
CS(=O)(=O)Nc1ccc2c(c1)[C@H]1C[C@H](CC(=O)NCCN3CCCCC3)O[C@@H](CO)[C@H]1O2	x	x	-1	0	x
COc1cccc(NC(=S)Nc2cc(C)cc(C)n2)c1	54*	x	u	0	-7
Cc1ccc(S(=O)(=O)N[C@@H]2CC[C@H](CC(=O)NCCCN(C)C)O[C@H]2CO)cc1	x	x	-6	0	x
Cc1cc(C(=O)N/N=C/c2ccc3c(c2)OCO3)c(C)o1	5	50	30	0	-9
O=c1[nH]c(=O)n(C2C[C@H](O)[C@@H](CO)O2)cc1C(F)(F)F (some centres undefined)	9	-8	-40	0	0
CCCC(=O)Nc1nnc(-c2ccco2)s1	3	63	22	x	-20
Cc1sc2nc3ccc(N4CCCCC4)nn3c(=O)c2c1C	-2	121*	-5	x	-16
CN(C)S(=O)(=O)c1ccc(-c2cn3ccccc3n2)cc1	x	x	x	x	2
O=C(Oc1ccc2ccc(O)cc2c1)c1ccccc1Cl	11	x	63*	0	-9
O=C(c1ccc(Cl)c([N+](=O)[O-])c1)N(Cc1ccccc1)C1CCS(=O)(=O)C1 (centres undefined)	-3	-5	x	0	-1
O=C(Nc1ccc(Cl)cc1)Nc1ccccc1C(=O)NCc1ccco1	40*	25	18	x	x
O=C1C(=O)c2cccnc2-c2ncccc21	-3	x	x	0	78*
Cc1ccc(O)c(NC(=O)c2cc(-c3ccccc3)on2)c1	-5	60	76*	0	0
O=C(Nc1ccccc1Br)c1ccc(N2CCCC2=O)cc1	37*	87*	55*	0	-6
O=C(NCC[C@@H]1CC[C@@H](NC(=O)c2cnccn2)[C@@H](CO)O1)Nc1ccc(Cl)cc1	x	x	3	0	x
SMILES	Wnt bcat act	MITF act	esBAF inh	XiGFP reactiv	Vif imaging
CC1CCC(NC(=O)c2ccc(NS(=O)(=O)c3ccc4[nH]c(=O)[nH]c4c3)cc2)CC1 (centres undefined)	23	98*	x	0	1
CC(C)c1nnc(NC(=O)COc2ccccc2[N+](=O)[O-])s1	21	x	x	0	-5
COc1ccc(NC(=O)CSc2nc(C3CC3)nc3ccccc23)cc1	-3	-7	12	0	11
COc1cc2cnc(C3=CCCCC3)cc2cc1OC	11	24	24	0	-3
O=C(NC1CCCCC1)[C@@H]1CC=C[C@@H]2CCN(C3CCCCC3)C(=O)[C@@H]21	-3	2	-2	0	53*
N#C/C(=C/c1ccc(N2CCOCC2)o1)C(=O)Nc1ccccc1	50*	58	36	1	x
C[C@@H]1CCCCO[C@@H](CN(C)S(C)(=O)=O)[C@@H](C)CN([C@H](C)CO)C(=O)c2cc(NC(=O)C3CCCCC3)ccc2O1	x	x	-4	2	x
CCN(CC(=O)Nc1ccc2c(c1)OCCO2)C(=O)c1ccc(Cl)cc1Cl	25	109*	71*	0	-4
COCC(=O)Nc1ccc2c(c1)C(=O)N(C)[C@@H]1CC[C@H](CC(=O)NCCc3ccncc3)O[C@H]1CO2	x	x	-3	0	x

High-throughput results from PubChem BioAssay.
